In the library only some 4.3% were active in any assay of this set; here they are far more common.
CR mimetic SO: reduction of superoxide in aged yeast, primary screen, HTS; S. cerevisiae aged cells, superoxide DHE fluorescence; hits give low values; superoxide response (% of plate mean), % at 10 µM; 330,000 compounds, 0.18% hits; AID 2690, 2010;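 active = superoxide response under a set limit, about three screen SD below normal, cut at about 65% in these data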;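 also: yeast aged for seven days with compound at 30 °C before DHE staining; 100% = average MFI of all compound-treated wells on the plate with controls excluded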
Lipid droplet: inhibitors of hepatocyte lipid droplet formation, primary screen, imaging, high-throughput imaging, BODIPY stain; AML12 mouse hepatocytes, oleate lipid droplets; inhibition, % at 6.5 µM; 240,000 compounds, 0.4% hits; AID 1656, 2009;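 active = lipid droplet intensity inhibited by at least 50%, with more than 500 cells counted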
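Test system: AML12 mouse liver cells; schedule: overnight exposure; technique: high-content imaging of BODIPY-stained droplets and DAPI nuclei; read-out: % inhibition of corrected integrated BODIPY droplet signal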
SMARCA2 act: SMARCA2 (BRM) function activators, primary screen, cell-based, luminescence, high throughput; MG213 cells, MMTV-luciferase reporter, dexamethasone, overnight; activation, % at 9.1 µM; 370,000 compounds, 1% hits; AID 652017, 2013; in the data active = activation above about 7.8%;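 also: 0% = vehicle wells and 100% = reference activator wells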
SR-BI HDL uptake: inhibitors of SR-BI mediated HDL lipid uptake, primary screen, ldlA[mSR-BI] cells, fluorescence, single point; ldlA[mSR-BI] CHO cells, DiI-HDL uptake fluorescence, 3 h; Scavenger receptor class B member 1 (Mus musculus), Q61009; 320,000 compounds, 0.96% hits; inhibition, % at 12.5 µM;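 active = mean replicate inhibition of at least 70% and a set share of replicates each scoring 70 or more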;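 also: 0% = median of neutral control wells and 100% = median of positive control wells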
Target sequence (Q61009 whole entry, looked up): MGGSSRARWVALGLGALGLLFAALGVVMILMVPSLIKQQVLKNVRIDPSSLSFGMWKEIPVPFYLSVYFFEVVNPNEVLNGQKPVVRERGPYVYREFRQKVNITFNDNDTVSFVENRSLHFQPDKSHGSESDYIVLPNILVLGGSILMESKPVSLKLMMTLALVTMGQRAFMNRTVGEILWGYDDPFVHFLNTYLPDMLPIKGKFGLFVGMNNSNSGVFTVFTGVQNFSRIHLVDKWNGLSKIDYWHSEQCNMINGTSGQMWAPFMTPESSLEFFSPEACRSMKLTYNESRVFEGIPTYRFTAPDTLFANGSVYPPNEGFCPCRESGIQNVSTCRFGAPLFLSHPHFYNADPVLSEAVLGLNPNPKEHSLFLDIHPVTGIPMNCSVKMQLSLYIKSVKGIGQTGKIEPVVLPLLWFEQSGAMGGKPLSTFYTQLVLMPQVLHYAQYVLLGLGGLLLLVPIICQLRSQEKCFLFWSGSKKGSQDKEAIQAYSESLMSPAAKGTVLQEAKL
AHR activator: AHR activators, primary screen, cell-based, luminescence, luciferase reporter, human | Aryl hydrocarbon receptor (Homo sapiens), P35869 | AHR-responsive luciferase reporter cells | activation, % at 5 µM | 320,000 compounds, 2.5% hits; in the data active = activation above about 47%;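 also: 0% = vehicle wells and 100% = reference agonist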
SR-BI DiI-HDL act: activators of SR-BI mediated DiI-HDL uptake, primary screen, ldlA[mSR-BI] CHO cells, DiI fluorescence | activation, % at 12.5 µM | 3 h; 100 = double the neutral-control signal | AID 504775, 2011 | 320,000 compounds, 0.096% hits;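 active = mean replicate activation of at least 60% and every replicate at or above 60%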;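 also: 0% = median plate neutral-control signal and 100% = twice that signal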
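Material – SR-BI-overexpressing, LDLR-lacking CHO cells · Medium – BSA-supplemented, HEPES-buffered Ham's F12, pH 7.4 · Doses – single concentration · Times – compound with DiI-HDL co-incubation, 3 h at 37 °C · Measured by – bottom-read fluorescence, 550/595 nm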
An asterisk follows results filed as active; x = not tested or not shown.

SMILES	CR mimetic SO	Lipid droplet	SMARCA2 act	SR-BI HDL uptake	AHR activator	SR-BI DiI-HDL act
CCC(c1nnnn1Cc1ccc(OC)cc1)N(CCCO)Cc1cc2cc3c(cc2[nH]c1=O)OCO3 (configuration not stated)	93	-8	0	-1	27	1
O=[N+]([O-])c1ccc(O)c(C=NNc2ccc(S(=O)(=O)O)cc2)c1	x	x	-2	-13	x	13
CC(Sc1nnc(NCc2ccccc2)s1)C(=O)Nc1ccc2c(c1)C(=O)c1ccccc1C2=O (configuration not stated)	113	-3	0	62	50*	-62
COc1ccc(NS(=O)(=O)c2ccc(C)c(C(=O)NNC(=O)c3ccccc3O)c2)cc1	86	x	-2	97*	8	-97
Cc1ccccc1C(=O)N1CCN(c2ccc(NC(=O)c3cccnc3Cl)cc2)CC1	95	-2	3	76*	-4	-76
COc1ccc(-c2ccc(/C=C(\NC(=O)c3ccccc3)C(=O)N3CCOCC3)o2)cc1	96	-10	0	21	77*	-21
Cc1ccccc1N1CCN(S(=O)(=O)c2ccc3c(c2)n(C)c(=O)c(=O)n3C)CC1	x	x	2	x	x	x
O=C(O)c1ccc(S(=O)(=O)/N=C2\C=C(Nc3ccccc3F)C(=O)c3ccccc32)cc1	109	-28	-8	6	70*	-6
O=[N+]([O-])c1ccccc1/C=C/C1Nc2cccc3cccc(c23)N1	x	x	0	x	x	x
CCOC(=O)[C@]12CCCC=C1N(Cc1ccc(OC)cc1)C(=O)[C@@H]2CC(=O)NCCCN1CCCC1=O	x	x	-1	x	x	x
Cc1ccc(NC(=O)c2cc(C(=O)c3cc(Cl)ccc3O)cn(-c3ccc(C)cc3)c2=O)cc1	96	-11	-1	83*	19	-83
O=C(NC(=S)NNC(=O)c1cc2ccccc2cc1O)c1ccco1	104	16	-4	146*	5	-146
Cc1cc(NC(=O)c2c(-c3c(F)cccc3Cl)noc2C)no1	111	3	-1	1	-1	-1
COc1ccc2c(c1)nc(-c1cccc(Br)c1)c(=O)n2C(c1ccccn1)c1nc2ccccc2[nH]1 (configuration not stated)	x	x	7.9*	x	x	x
O=C(Nc1ccc(F)cc1)c1cc(-c2ccncc2)nc2c(Cl)cccc12	102	-10	-1	31	69*	-31
COc1ccc(-c2sc3ccc(OC)cc3c2-c2ccc(OC)nc2)cc1	99	x	1	75*	8	-75
CC1=CC2=NC(=O)/C(=C\c3ccc(-c4cccc(Cl)c4)o3)C(=N)N2O1	107	-21	-4	49	70*	-49
CCOC(=O)C(Cc1ccccc1)CP(=O)(OC)[C@@H](C)NC(=O)OCc1ccccc1 (some centres not stated)	x	x	-1	x	x	x
CC1CCCC(NC(=O)c2ccc3c(c2)OCO3)C1C (configuration not stated)	77	x	5	21	70*	-21
COC(=O)c1ccc(S(=O)(=O)N2CCC(NC(=O)Cc3ccccc3)CC2)cc1	x	x	-3	x	x	x
CN(C(=O)COC(=O)c1cc(S(=O)(=O)N2CCCCC2)ccc1Cl)c1ccccc1	83	x	0	72*	1	-72
COC(=O)[C@]12C[C@H](CC(=O)NCc3ccc(C)o3)C(=O)N(Cc3ccccc3)C1=C[C@H](C(C)C)O[C@@H]2C1CC1	x	x	1	x	x	x
CC(=O)c1sc(NC(=O)c2ccc(Cl)cc2)nc1C	88	1	0	x	-2	x
COc1ccc(C(=O)Nc2ccc(N3CCCC3)cc2)cc1	82	x	1	53	-1	-53
Cc1ccc(C(=O)Nc2ccc3cn[nH]c3c2)cc1S(=O)(=O)N1CCCCC1	99	-18	-1	20	55*	-20
SMILES	CR mimetic SO	Lipid droplet	SMARCA2 act	SR-BI HDL uptake	AHR activator	SR-BI DiI-HDL act
CSc1oc(-c2ccco2)nc1S(=O)(=O)c1ccc(F)cc1	114	-24	0	-17	2	17
Cc1ccc(-n2c(SCc3cccc4ccccc34)nnc2-c2ccccn2)cc1	x	x	-4	x	x	x
COc1ccc(NC(=O)C2CCCN2S(=O)(=O)c2ccc3c(c2)CCC(=O)N3)c(OC)c1 (configuration not stated)	105	x	7.9*	-9	-2	9
CCS(=O)(=O)Nc1cc(-c2nc3cccnc3s2)ccc1C	85	-1	6	19	70*	-19
CCOC(=O)C(C(=O)OCC)N(C#N)c1nc(SC)nc(N(C)C)n1	106	x	1	-8	62*	8
CC(=O)OC(/C(O)=C(\C#N)c1nc2ccccc2[nH]1)c1ccccc1 (configuration not stated)	104	x	-4	-24	49*	24
CC1=C(/C=C/C(C)=C/C=C/C(C)=C/C(=O)Nc2ccc(O)cc2)C(C)(C)CCC1	70	x	-5	98*	-1	-98
CNC(=O)c1cc(Nc2nnc(C)c3ccccc23)ccc1OC	103	-1	-2	-4	59*	4
Oc1cccc(N2CCN(c3cccc(O)c3)CC2)c1	x	x	7.8*	x	x	x
C#CCn1cc(/C=C2\NC(=O)NC2=O)c2ccccc21	103	-16	6	36	77*	-36
COCCCNC(=O)/C=C/c1c(Cl)cccc1Cl	90	-7	0	-18	-2	18
CC(C)=CCOc1c2ccoc2cc2oc(=O)ccc12	96	6	1	31	51*	-31
Cc1ccc(NC(=O)N2CCC(N(C)CCC(C)C)CC2)cc1F	x	x	-1	x	x	x
CCC(C)NC(=O)C1CCN(S(=O)(=O)c2ccc3[nH]c(=O)oc3c2)CC1 (configuration not stated)	x	x	-4	x	x	x
O=C(NNC(=S)NC1CCCCC1)c1ccccc1O	91	12	-3	118*	4	-118
COc1cc2c(cc1NC(=O)/C=C/c1ccccc1)oc1ccccc12	81	x	-3	80*	-1	-80
Cc1ccc(CNc2nc(N)c([N+](=O)[O-])c(NCCO)n2)cc1	99	12	0	2	2	-2
COc1cccc(CC(=O)Nc2ncc(C)s2)c1	97	-2	2	x	8	x
CCN(CC)C(=O)CC[C@H]1CC[C@]2(CCCN(S(=O)(=O)c3ccccc3)C2)O1	x	x	-3	x	x	x
COc1cccc(C2c3[nH]c4ccccc4c3C[C@H]3C(=O)N(CCCCCO)CC(=O)N23)c1 (some centres not stated)	104	x	-3	56	11	-56
COc1c(Br)cc(Br)cc1/C=N/NC(=O)c1cccnc1	94	-9	-2	8	x	-8
CCS(=O)(=O)Nc1ccc(-c2nc3cccnc3s2)cc1	114	13	2	3	66*	-3
Fc1ccc2nc(-c3ccc(CN4CCC(c5nc6ccccc6[nH]5)CC4)cc3)c(-c3ccccc3)nc2c1	x	x	2	x	x	x

High-throughput results (PubChem)
